High-throughput results (PubChem BioAssay)
Rpn11 block: inhibitors of human proteasome Rpn11; 360,000 compounds, 0.59% hits; inhibition, % at 20 µM; O00487; human 26S proteasome, Ub4-pepOG fluorescence polarization; 20S core pre-blocked with epoxomicin;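 active = inhibition at 20 µM, scaled to each plate's controls, above about 33%, limit read from the data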
NadD inh: blocks S. aureus nicotinate mononucleotide adenylyltransferase; inhibition, % at 20 µM; 360,000 compounds, 0.78% hits; purified NadD enzyme, colorimetric absorbance read-out; in the data active = inhibition above about 26%
ABHD5 PLIN5 PPI: ABHD5-PLIN5 protein interaction inhibition; Q00G26+Q8WTS1; Split G. princeps luciferase complementation, luminescence, 4 h; inhibition, % at 4 µM; 360,000 compounds, 0.78% hits; AID 602281;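 active = inhibition above the mean inhibition across every tested compound plus 3 SD, cut at about 22% in these data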;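 note: 0% = DMSO only wells and the 100% control is not disclosed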
Target sequence (Q00G26 whole entry, looked up): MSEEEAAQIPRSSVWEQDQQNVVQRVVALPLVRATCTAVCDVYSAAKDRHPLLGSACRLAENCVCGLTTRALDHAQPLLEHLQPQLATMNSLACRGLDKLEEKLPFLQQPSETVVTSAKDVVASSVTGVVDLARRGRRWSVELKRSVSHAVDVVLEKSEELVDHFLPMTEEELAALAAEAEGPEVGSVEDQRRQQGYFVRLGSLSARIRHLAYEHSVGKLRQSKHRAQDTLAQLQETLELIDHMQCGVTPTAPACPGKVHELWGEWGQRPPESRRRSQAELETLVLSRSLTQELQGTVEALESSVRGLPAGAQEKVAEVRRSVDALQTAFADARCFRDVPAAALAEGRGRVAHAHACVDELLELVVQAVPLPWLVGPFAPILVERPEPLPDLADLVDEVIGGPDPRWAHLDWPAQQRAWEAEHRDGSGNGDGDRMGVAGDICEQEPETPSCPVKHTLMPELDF
Target sequence (Q8WTS1 whole entry, looked up): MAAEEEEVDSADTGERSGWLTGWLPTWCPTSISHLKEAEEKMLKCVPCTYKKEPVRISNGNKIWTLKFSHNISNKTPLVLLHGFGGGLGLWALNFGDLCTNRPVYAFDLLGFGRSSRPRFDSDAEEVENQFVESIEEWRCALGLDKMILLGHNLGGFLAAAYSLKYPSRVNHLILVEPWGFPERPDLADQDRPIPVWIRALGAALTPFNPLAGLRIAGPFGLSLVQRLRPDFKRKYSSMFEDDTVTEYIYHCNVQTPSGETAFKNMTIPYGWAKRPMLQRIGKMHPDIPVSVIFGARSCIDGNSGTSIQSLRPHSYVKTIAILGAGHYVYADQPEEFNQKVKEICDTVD
Rin1 Abl inh: blocks binding of human Rin1 to Abl; inhibition, % at 7.35 µM; 360,000 compounds, 0.4% hits; TR-FRET Rin1/Abl binding, biochemical; P00519+Q13671; in the data active = inhibition above about 5%, passing the limit was not always enough
Xi reactivation: reactivates the inactive X chromosome in mouse fibroblasts; activation, % at 7.58 µM; 360,000 compounds, 0.055% hits; XiGFP mouse fibroblasts, % GFP-positive cells imaging, 3 d; cells co-treated with 5-aza-dC sensitizer; scaled so ellipticine positive control = 100%;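 active = mean normalized replicate activation at least 10% and every replicate at or above 10%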;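 note: 0% = median of on-plate neutral control wells and 100% = ellipticine 6 µM median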
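assay system = SV40-immortalized XiGFP fibroblast cells, line 68-5-11 | buffer or medium = DMEM plus 5-aza-dC sensitizer | doses = single-point pinned compound dosing | times = 3-day compound exposure, then 15 min fixation at room temperature | benchmarks = positive control ellipticine, 6 µM final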
NadD inh conf: NadD (S. aureus) inhibition, single concentration confirmation | shares compounds with NadD inh | inhibition, % at 20 µM | purified S. aureus NadD, colorimetric enzyme assay | 2,000 compounds, 13% hits; in the data active = inhibition mostly above about 42%, no sharp cut-off; inactive = mostly below about 42%
The depositor's hits bear a star; . = not tested or not shown. Shown are actives, neighbours in structure and some others; about 1.9% of the full set was active somewhere.

SMILES	Rpn11 block	NadD inh	ABHD5 PLIN5 PPI	Rin1 Abl inh	Xi reactivation	NadD inh conf
O=C(/C=C/c1ccc2ccccc2n1)c1cc(Cl)ccc1O	.	32.6*	6.5	-1.2	-0.1	35.6
O=C(N=Nc1c(O)[nH]c2ccccc12)c1ccccc1NS(=O)(=O)c1cccs1	-5.8	3.3	7.8	-1.6	0.6	.
C[C@@H]1CN([C@H](C)CO)C(=O)c2cc(C3=CCCCC3)cnc2O[C@@H]1CN(C)C(=O)c1ccccn1	.	.	.	.	-0.6	.
Cc1cccc(COc2ccc(/C=N/NC(=O)c3nnn(-c4nonc4N)c3CN3CCCCC3)cc2)c1	5.4	30.7*	-2.6	-0.5	0.0	10.4
CS(=O)(=O)c1ccc2nc(NC(=O)Nc3ccc(Cl)cc3)sc2c1	7.8	11.6	1.3	-4.2	-0.1	.
O=C(N/C=C/c1ccco1)NCc1ccccc1	5.5	0.7	1.6	3.4	0.0	.
COCC(=O)N1C[C@@H](C)[C@H](OC)CN(C)C(=O)c2ccc(NC(=O)c3ccc(OC)cc3)cc2OC[C@H]1C	.	.	.	.	0.0	.
Cc1ccc2[nH]c(=O)c(C(c3nnnn3Cc3ccccc3)N3CCc4ccccc43)cc2c1 (stereo unspecified)	4.3	31.6*	-8.3	1.8	.	21.5
CCCC(=O)Nc1ccc2c(c1)OC[C@H](C)N(Cc1ccccc1)C[C@@H](C)[C@H](OC)CN(C)C2=O	.	.	.	.	0.0	.
Oc1ccc(C[C@H]2CNC(=S)N2CC2CCCN2C[C@H](Cc2ccc(O)cc2)N2C[C@H](Cc3ccccc3)N(CC3CCCCCC3)C2=S)cc1 (stereo partly specified)	7.0	44.6*	11.0	0.8	-0.1	31.3
O=C(NNC(=O)c1cc(-c2ccc(Cl)cc2)nc2ccccc12)c1csc(N2CCOCC2)n1	4.8	31.1*	14.2	-4.6	0.1	37.3*
O=C(/C=C/c1ccco1)c1ccc(NC(=O)C23CC4CC(CC(C4)C2)C3)cc1	32.6	32.8*	19.1	-2.0	0.3	11.4
O=C(C[C@@H]1CC[C@@H]2[C@H](COC[C@H](O)CN2S(=O)(=O)c2ccccc2)O1)NCCN1CCCC1	.	.	.	.	0.1	.
CCN(CC)C(=O)CSc1ncnc2c(-c3cccs3)nsc12	13.4	34.4*	0.6	-0.1	.	56.2*
Cc1ccc(S(=O)(=O)Nc2ccc3c(c2)C(=O)N([C@H](C)CO)C[C@@H](C)[C@H](CN(C)S(=O)(=O)c2ccc(Cl)cc2)O3)cc1	.	.	.	.	-1.0	.
COc1ccc(NC(=O)COc2ccc(/C=N/NC(=O)c3cccnc3)cc2OC)cc1	-7.5	3.8	1.1	3.0	0.1	.
O=C(Nc1nccs1)c1cccc(N2C(=O)c3cccc4c([N+](=O)[O-])ccc(c34)C2=O)c1	-11.2	37.5*	0.7	-2.5	.	10.2
CC(=O)N1CCN(C2c3cccc4cccc(c34)C2NS(=O)(=O)c2ccccc2)CC1 (stereo unspecified)	-5.6	-0.8	-0.4	1.4	.	.
CCCNC(=O)Nc1ccc2c(c1)C(=O)N(C)C[C@H](OC)[C@@H](C)CN(CC1CCCC1)[C@@H](C)CO2	.	.	.	.	0.1	.
O=C1NC(Cc2ccc(O)cc2)c2nc3ccc(Br)cc3c(=O)n2-c2cc3ccccc3cc21 (stereo unspecified)	4.0	31.5*	-1.5	-0.1	-0.1	3.6
CCOc1ccc(CCN2C(=O)C(=O)N([C@@H](Cc3ccccc3)CN3CCC[C@H]3CN3C(=O)C(=O)NC[C@@H]3Cc3ccccc3)C[C@@H]2Cc2ccc(O)cc2)cc1	.	71.0*	16.1	.	0.0	40.7
CO[C@H]1CN(C)C(=O)c2cc(NC(C)=O)ccc2OC[C@@H](C)N(Cc2cccnc2)C[C@H]1C	.	.	.	.	0.1	.
O=C1S/C(=C\c2cccs2)C(=O)N1c1ccc(O)cc1	-1.5	-23.0	-5.0	-4.2	0.0	.
Oc1ccc(C[C@H]2CNC(=S)N2CC2CCCN2C[C@H](Cc2ccc(O)cc2)N2C[C@H](Cc3ccc(O)cc3)N(CC3CCCCCC3)C2=S)cc1 (stereo partly specified)	5.9	55.4*	5.3	-3.8	0.0	40.8
COc1ccc2c3c(n(C)c2c1)[C@@H](CO)N(Cc1cccc(Cl)c1)CC31CN(C(=O)C2CC2)C1	.	.	.	.	0.1	.
SMILES	Rpn11 block	NadD inh	ABHD5 PLIN5 PPI	Rin1 Abl inh	Xi reactivation	NadD inh conf
CCOc1ccc(NC(=O)c2cccc(-n3cccc3)c2)cc1S(=O)(=O)N1CCOCC1	-333.3	32.2*	4.8	3.0	0.0	30.4
O=C(NCc1ccccc1)C(c1ccccc1F)n1c(=O)c(-c2ccccc2)nc2ccccc21 (stereo unspecified)	.	.	-4.0	.	-0.2	.
CCOC(=O)N/N=C\c1ccc(-c2cc(Cl)ccc2Cl)o1	-3.6	-3.4	-3.5	-2.6	0.1	.
COc1ccc(C(=O)NC(=S)Nc2ccc(S(=O)(=O)Nc3cc(OC)ncn3)cc2)cc1	3.6	4.0	3.6	-0.7	0.0	.
CC(C)CC#Cc1ccc([C@H]2[C@H]3CN(C(=O)c4ccc5c(c4)OCO5)CC(=O)N3[C@H]2CO)cc1	.	.	.	.	0.5	.
Cc1noc(C)c1NC(=O)N(C)C[C@@H]1OCCCC[C@@H](C)Oc2ccc(NS(C)(=O)=O)cc2C(=O)N([C@@H](C)CO)C[C@H]1C	.	.	.	.	0.0	.
Clc1cccc(Cc2c(-c3cccc(Cl)c3)nc3ccc(Br)cn23)c1	19.2	16.4	-12.6	-20.5	0.2	.
COc1ccc2c3c(n(C)c2c1)[C@H](CO)N(CC1CCCCC1)CC31CCN(C(=O)CN(C)C)CC1	.	.	.	.	0.4	.
CCOc1ccc(-c2nnc(NC(=O)c3ccc(OCC(C)C)c(OC)c3)o2)cc1	-4.5	37.4*	1.9	-0.6	.	5.2
O=C(c1ccc(-c2nnc(Nc3cccc(Cl)c3)c3ccccc23)cc1)N1C[C@H]2C[C@H](C1)c1cccc(=O)n1C2	7.0	28.0*	7.8	-0.6	.	-2.9
Cc1cc(Sc2nnc(/N=C/N(C)C)s2)c2ccccc2n1	1.4	-2.3	18.3	1.6	0.1	.
CCOC(=O)C1=C(C)N=c2s/c(=C/c3cccc([N+](=O)[O-])c3O)c(=O)n2C1c1ccc(OC)cc1OC (stereo unspecified)	14.3	35.6*	-8.4	-2.6	0.0	8.6
Oc1ccc(C[C@H]2CNC(=S)N2CC2CCCN2C[C@H](Cc2ccccc2)N2C[C@H](Cc3ccc(O)cc3)N(CC3CCCCC3)C2=S)cc1 (stereo partly specified)	7.8	53.4*	16.0	1.7	0.1	19.5
O=C(Cc1cccnc1)N1CC(=O)N2[C@@H](CO)[C@H](c3ccc(C#CC4CCCC4)cc3)[C@@H]2C1	.	.	.	.	0.3	.
C[C@@H]1CN(C)C(=O)Cc2cc(NS(C)(=O)=O)ccc2O[C@H]1CN(C)S(C)(=O)=O	.	.	.	.	0.4	.
N=c1c(S(=O)(=O)c2ccc(Br)cc2)cc2c(=O)n3ccccc3nc2n1Cc1ccco1	14.7	48.8*	33.6*	-2.1	0.8	11.8
CCC(=O)Nc1cccc(C2=NOC3(C2)C[C@@H](C(N)=O)N(C(=O)c2ccccc2C(=O)c2ccccc2)C3)c1 (stereo partly specified)	-6.4	8.0	2.5	5.4	0.0	.
O=C(C[C@@H]1CC[C@@H](NS(=O)(=O)c2ccccc2)[C@H](CO)O1)N1CCN(c2ccccc2)CC1	.	.	.	.	-0.7	.
Oc1ccc2ccccc2c1/C=C/c1ccc2c(Br)cc(Br)c(O)c2n1	35.1	57.7*	-1.8	4.9	0.0	32.9
O=C(Nc1ccc(N2CCCC2)cc1)c1ccccc1[N+](=O)[O-]	2.5	26.7*	11.3	1.1	0.1	15.7
